Laboratory results from PMC5189983 (Biomaterials, 2016).

What was measured:
EAE = EAE mouse model of MS; format: in vivo, C57BL/6 female mice; conditions: 50 µg free GpG on days 5, 10, and 15
2D2 CD4+ T cells = test: DC/2D2 T cell co-culture, T cell proliferation; format: cell-based, mice; conditions: 48 hours co-culture, dye dilution
Procedure, shortened: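 Splenic CD11c+ DCs from female C57BL/6 mice were isolated by positive selection and plated at 100,000/well in RPMI 1640 with 10% FBS at 37°C and 5% CO2. They were stimulated with CpG (5 µg/mL) plus complex or free controls for 24 h. Splenic CD4+ T cells from 2D2 mice were isolated by negative selection and labelled with eFluor 670 dye. They were co-cultured with the DCs for 48 h, then stained with DAPI and anti-CD4, and dye dilution was read by flow cytometry.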

Row | Substance | therapeutic effect relative to untreated mice (EAE) | CD4+ T cell proliferation (2D2 CD4+ T cells)
1 | 5’-TGACTGTGAAGGTTAGAGATGA-3’ (DNA TGACTGTGAAGGTTAGAGATGA; chemistry not given here) [GpG] | no therapeutic effect | –
2 | 5’-TCCATGACGTTCCTGACGTT-3’ [CpG] | – | did not cause any proliferation
